Where a SMILES comes first, the peptide text is derived from it. [ ]: non-standard residue; d: D form. Orn = NCCC[C@H](N)C(=O)O
Legend:
Escherichia coli [1] = assay: Antimicrobial activity against Escherichia coli 205024 after 20 hrs by broth microdilution method; type: functional; details: Escherichia coli, 205024, 20 h
How it was run: (§1)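 Pathogens grown overnight on Columbia agar. Colonies suspended in 0.9% saline to OD 0.1, diluted 1:300 in 1% TSB, final (1-2) × 10^5 cfu/well. Peptides 2-fold serially diluted in 1% TSB from 128 to typically 0.5 μg/mL. Incubation at 37 °C; A595 read after 20 ± 2 h. MIC is the lowest concentration with absorbance not above medium only. Triplicate.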

Pseudomonas aeruginosa [2] = assay: Antimicrobial activity against Pseudomonas aeruginosa PAO1 after 20 hrs by broth microdilution method; type: functional; details: PAO1, 20 h
How it was run: (§2)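 Pathogenic strains grown overnight on Columbia agar, colonies suspended in 0.9% saline to OD 0.1, diluted 1:300 in 1% TSB; final (1-2) × 10^5 cfu/well. Peptides 2-fold serially diluted in 1% TSB from 128 μg/mL, typically to 0.5 μg/mL. Incubated 37 °C, absorbance at 595 nm after 20 ± 2 h, in triplicate; MIC = lowest concentration with absorbance not exceeding medium only.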

Escherichia coli [3] = assay: Antimicrobial activity against Escherichia coli 70329001 after 20 hrs by broth microdilution method; type: functional; details: Escherichia coli, 70329001, 20 h; how it was run: as §1
Stenotrophomonas [4] = assay: Antimicrobial activity against Stenotrophomonas ICB 308054 after 20 hrs by broth microdilution method; type: functional; details: ICB 308054, 20 h; how it was run: as §1
Acinetobacter baumannii [5] = assay: Antimicrobial activity against Acinetobacter baumannii ICB 14073 after 20 hrs by broth microdilution method; type: functional; details: ICB 14073, 20 h; how it was run: as §1
Acinetobacter baumannii [6] = assay: Antimicrobial activity against Acinetobacter baumannii ICB 9250 after 20 hrs by broth microdilution method; type: functional; details: ICB 9250, 20 h; how it was run: as §1
Pseudomonas aeruginosa [7] = assay: Antimicrobial activity against Pseudomonas aeruginosa ATCC 27853 after 20 hrs by broth microdilution method; type: functional; details: ATCC 27853, 20 h; how it was run: as §2
Pseudomonas aeruginosa [8] = assay: Antimicrobial activity against Pseudomonas aeruginosa 70108001 after 20 hrs by broth microdilution method; type: functional; details: Pseudomonas aeruginosa, 70108001, 20 h; how it was run: as §2
Klebsiella pneumoniae [9] = assay: Antimicrobial activity against Klebsiella pneumoniae 63 after 20 hrs by broth microdilution method; type: functional; details: Klebsiella pneumoniae, 63, 20 h; how it was run: as §2
[10] = Stability in 100% mouse serum assessed as half life at 75 ug/ml by MALDI-TOF-MS analysis; type: ADME, cell-free
How it was run: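 Peptide at 75 μg/mL final in pooled mouse serum (undiluted or 25% v:v aqueous), 37 °C. Triplicate aliquots taken at 0, 30, 60, 120 and 240 min and precipitated with 3% TCA on ice for 10 min. Supernatant neutralized with NaOH and analysed by RP-HPLC on C18 with TFA-containing gradient. Amounts expressed relative to 0 min; metabolites identified by MALDI-TOF-MS.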

Escherichia coli [11] = assay: Antimicrobial activity against Escherichia coli 70430001 after 20 hrs by broth microdilution method; type: functional; details: Escherichia coli, 70430001, 20 h; how it was run: as §1
Proteus vulgaris [12] = assay: Antimicrobial activity against Proteus vulgaris ICB 9081 after 20 hrs by broth microdilution method; type: functional; details: ICB 9081, 20 h; how it was run: as §1
Proteus vulgaris [13] = assay: Antimicrobial activity against Proteus vulgaris ICB 9095 after 20 hrs by broth microdilution method; type: functional; details: ICB 9095, 20 h; how it was run: as §1
Escherichia coli [14] = assay: Antimicrobial activity against Escherichia coli 70502001 after 20 hrs by broth microdilution method; type: functional; details: Escherichia coli, 70502001, 20 h; how it was run: as §1
Pseudomonas aeruginosa [15] = assay: Antimicrobial activity against Pseudomonas aeruginosa 60909001 after 20 hrs by broth microdilution method; type: functional; details: Pseudomonas aeruginosa, 60909001, 20 h; how it was run: as §2
Pseudomonas aeruginosa [16] = assay: Antimicrobial activity against Pseudomonas aeruginosa 60811001 after 20 hrs by broth microdilution method; type: functional; details: Pseudomonas aeruginosa, 60811001, 20 h; how it was run: as §2
Pseudomonas aeruginosa [17] = assay: Antimicrobial activity against Pseudomonas aeruginosa Walter after 20 hrs by broth microdilution method; type: functional; how it was run: as §2
Klebsiella pneumoniae [18] = assay: Antimicrobial activity against Klebsiella pneumoniae ATCC 27799 after 20 hrs by broth microdilution method; type: functional; details: ATCC 27799, 20 h; how it was run: as §2
Klebsiella pneumoniae [19] = assay: Antimicrobial activity against Klebsiella pneumoniae 57 USA after 20 hrs by broth microdilution method; type: functional; how it was run: as §1
Escherichia coli [20] = assay: Antibacterial activity against Escherichia coli BL21 AI after 20 hrs by broth microdilution assay; type: functional
How it was run: (§3)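 Nutrient-broth overnight cultures diluted in 1% TSB; E. coli BL21AI 7.5 × 10^5 cells/well, M. luteus ATCC 10240 2 × 10^6 cells/well. Peptides serially 2-fold diluted in 1% TSB from 128 to typically 0.5 μg/mL. Incubation at 37 °C; A595 read after 20 ± 2 h. MIC is the lowest concentration with absorbance not above medium only. Triplicate.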

Escherichia coli [21] = assay: Antimicrobial activity against Escherichia coli 8474 after 20 hrs by broth microdilution method; type: functional; details: Escherichia coli, 8474, 20 h; how it was run: as §1
Stenotrophomonas [22] = assay: Antimicrobial activity against Stenotrophomonas ICB 7569 after 20 hrs by broth microdilution method; type: functional; details: ICB 7569, 20 h; how it was run: as §1
Escherichia coli [23] = assay: Antimicrobial activity against Escherichia coli Neumann after 20 hrs by broth microdilution method; type: functional; how it was run: as §1
HeLa = assay: Cytotoxicity against human HeLa cells at 600 ug/ml after 24 hrs by MTT assay; type: cell-based
How it was run: (§4)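 HeLa (1.5 × 10^4/well, seeded overnight) or SH-SY5Y (2 × 10^4/well, differentiated 5 days with 10 μM trans-retinoic acid) in DMEM/Ham's F-12 with 5% or 15% FBS. Peptide added at 600 μg/mL for 24 h at 37 °C, 5% CO2. MTT 0.5 mg/mL for 4 h, then SDS/HCl for 16 h; A590 read against 650 nm. Normalized to PBS (100%); DMSO 12% as positive control.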

SH-SY5Y = assay: Cytotoxicity against human SH-SY5Y cells at 600 ug/ml after 24 hrs by MTT assay; type: cell-based; how it was run: as §4
Klebsiella pneumoniae [24] = assay: Antimicrobial activity against Klebsiella pneumoniae 8085 after 20 hrs by broth microdilution method; type: functional; details: Klebsiella pneumoniae, 8085, 20 h; how it was run: as §1
Stenotrophomonas [25] = assay: Antimicrobial activity against Stenotrophomonas ICB 7789 after 20 hrs by broth microdilution method; type: functional; details: ICB 7789, 20 h; how it was run: as §1
Micrococcus luteus = assay: Antibacterial activity against Micrococcus luteus ATCC 10240 after 20 hrs by broth microdilution assay; type: functional; details: ATCC 10240, 20 h; how it was run: as §3
Enterobacter cloacae [26] = assay: Antimicrobial activity against Enterobacter cloacae Ha185 after 20 hrs by broth microdilution method; type: functional; details: Ha185, 20 h; how it was run: as §2
Acinetobacter baumannii [27] = assay: Antimicrobial activity against Acinetobacter baumannii ICB 14072 after 20 hrs by broth microdilution method; type: functional; details: ICB 14072, 20 h; how it was run: as §1
Klebsiella pneumoniae [28] = assay: Antimicrobial activity against Klebsiella pneumoniae DSM 681 after 20 hrs by broth microdilution method; type: functional; details: DSM 681, 20 h; how it was run: as §1
Pseudomonas aeruginosa [29] = assay: Antimicrobial activity against Pseudomonas aeruginosa DSM 3227 after 20 hrs by broth microdilution method; type: functional; details: DSM 3227, 20 h; how it was run: as §2
Enterobacter cloacae [30] = assay: Antimicrobial activity against Enterobacter cloacae Ha89 after 20 hrs by broth microdilution method; type: functional; details: Ha89, 20 h; how it was run: as §1
Escherichia coli [31] = assay: Antimicrobial activity against Escherichia coli 70419002 after 20 hrs by broth microdilution method; type: functional; details: Escherichia coli, 70419002, 20 h; how it was run: as §1
Acinetobacter baumannii [32] = assay: Antimicrobial activity against Acinetobacter baumannii ICB 14067 after 20 hrs by broth microdilution method; type: functional; details: ICB 14067, 20 h; how it was run: as §1
Acinetobacter baumannii [33] = assay: Antimicrobial activity against Acinetobacter baumannii M17 after 20 hrs by broth microdilution method; type: functional; details: M17, 20 h; how it was run: as §1
Pseudomonas aeruginosa [34] = assay: Antimicrobial activity against Pseudomonas aeruginosa 61118003 after 20 hrs by broth microdilution method; type: functional; details: Pseudomonas aeruginosa, 61118003, 20 h; how it was run: as §2
Enterobacter cloacae [35] = assay: Antimicrobial activity against Enterobacter cloacae 34654 after 20 hrs by broth microdilution method; type: functional; details: Enterobacter cloacae, 34654, 20 h; how it was run: as §1
Enterobacter cloacae [36] = assay: Antimicrobial activity against Enterobacter cloacae Ha088 after 20 hrs by broth microdilution method; type: functional; details: Ha088, 20 h; how it was run: as §1
Escherichia coli [37] = assay: Antimicrobial activity against Escherichia coli 455/7 after 20 hrs by broth microdilution method; type: functional; details: 455/7, 20 h; how it was run: as §1
Klebsiella pneumoniae [38] = assay: Antimicrobial activity against Klebsiella pneumoniae ATCC 12657 after 20 hrs by broth microdilution method; type: functional; details: ATCC 12657, 20 h; how it was run: as §1
Enterobacter cloacae [39] = assay: Antimicrobial activity against Enterobacter cloacae Ha089 after 20 hrs by broth microdilution method; type: functional; details: Ha089, 20 h; how it was run: as §1

CC[C@H](C)[C@H](NC(=O)[C@H](CCCN)NC(=O)[C@H](CCCNC(=N)N)NC(=O)[C@@H]1CCCN1C(=O)[C@@H]1CCCN1C(=O)[C@H](CCCNC(=N)N)NC(=O)[C@@H]1CCCN1C(=O)[C@H](CCCNC(=N)N)NC(=O)[C@@H]1CCCN1C(=O)[C@H](CC(C)C)NC(=O)[C@H](Cc1ccc(O)cc1)NC(=O)[C@@H]1CCCN1C(=O)[C@@H]1CCCN1C(=O)[C@H](CCCCN)NC(=O)[C@H](CC(=O)O)NC(=O)[C@@H](N)C(C)C)C(=O)N[C@@H](Cc1ccc(O)cc1)C(=O)N[C@@H](CC(N)=O)C(=O)N[C@@H](CCCN)C(N)=O (H-VDKPPYLPRPRPPR[Orn]IYN[Orn]-NH2)
4 µg/mL: MIC (Proteus vulgaris [13]) | MIC (Pseudomonas aeruginosa [17]) | MIC (Pseudomonas aeruginosa [29])
16 µg/mL: MIC (Stenotrophomonas [22])
8 µg/mL: MIC (Proteus vulgaris [12]) | MIC (Escherichia coli [20]) | MIC (Micrococcus luteus)
1 µg/mL: MIC (Escherichia coli [1]) | MIC (Escherichia coli [3]) | MIC (Acinetobacter baumannii [5]) | MIC (Escherichia coli [14]) | MIC (Pseudomonas aeruginosa [15]) | MIC (Klebsiella pneumoniae [18]) | MIC (Acinetobacter baumannii [27]) | MIC (Acinetobacter baumannii [32]) | MIC (Acinetobacter baumannii [33]) | MIC (Pseudomonas aeruginosa [34])
2 µg/mL: MIC (Pseudomonas aeruginosa [2]) | MIC (Pseudomonas aeruginosa [7]) | MIC (Pseudomonas aeruginosa [8]) | MIC (Klebsiella pneumoniae [9]) | MIC (Pseudomonas aeruginosa [16]) | MIC (Escherichia coli [31])
32 µg/mL: MIC (Stenotrophomonas [4]) | MIC (Stenotrophomonas [25])
3 h: half-life at 75 ug/ml [10]
Non-toxic: Activity (HeLa) | Activity (SH-SY5Y)
0.5 µg/mL: MIC (Acinetobacter baumannii [6]) | MIC (Escherichia coli [11]) | MIC (Klebsiella pneumoniae [19]) | MIC (Escherichia coli [21]) | MIC (Escherichia coli [23]) | MIC (Klebsiella pneumoniae [24]) | MIC (Enterobacter cloacae [26]) | MIC (Klebsiella pneumoniae [28]) | MIC (Enterobacter cloacae [35]) | MIC (Escherichia coli [37]) | MIC (Klebsiella pneumoniae [38])
0.25 µg/mL: MIC (Enterobacter cloacae [30]) | MIC (Enterobacter cloacae [36]) | MIC (Enterobacter cloacae [39])

Reference: ChEMBL document CHEMBL1155452, “Oncocin (VDKPPYLPRPRPPRRIYNR-NH2): a novel antibacterial peptide optimized against gram-negative human pathogens” (J Med Chem, 2010)
